Laboratory results taken from ChEMBL document CHEMBL6182834, “Dual EGFR and telomerase inhibitory potential of new triazole tethered Schiff bases endowed with apoptosis: design, synthesis, and biological assessments” (RSC Med Chem, 2025).
pIC50: −log10 of the molar value.

Test system: HepG2
Assay: Antiproliferative activity against human HepG2 cells assessed as growth inhibition at 100 ug/mL incubated for 48 hrs by SRB assay relative to control
Assay type: functional
Conditions: read-out: GI
How it was run: (§1)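 SRB assay: cells seeded at 3×10^3/well, allowed 24 h to attach, then exposed to 100 µg/mL for 48 h, three wells per concentration, DMSO 1% v/v vehicle control. Cells fixed with 20% trichloroacetic acid and stained with 0.4% SRB, then OD read at 570 nm. Survival fraction taken as treated OD/control OD.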

| Structure (SMILES) | inhibition of growth at 100 µg/mL [%] |
| --- | --- |
| COc1cccc(/C=N/NC(=O)c2nnn(-c3ccc(F)cc3)c2C)c1OC | 49 |
| COc1cccc(/C=N/NC(=O)c2nnn(-c3ccc(Br)cc3)c2C)c1OC | 69 |
| COc1cc(/C=N/NC(=O)c2nnn(-c3ccc(F)cc3)c2C)cc(OC)c1OC | 79 |
| COc1ccc(/C=N/NC(=O)c2nnn(-c3ccc(Br)cc3)c2C)cc1OC | 59 |

Test system: A-375
Assay: Antiproliferative activity against human A-375 cells assessed as growth inhibition at 100 ug/mL incubated for 48 hrs by SRB assay relative to control
Assay type: functional
Conditions: read-out: GI
How it was run: as §1

| Structure (SMILES) | inhibition of growth at 100 µg/mL [%] |
| --- | --- |
| COc1cccc(/C=N/NC(=O)c2nnn(-c3ccc(F)cc3)c2C)c1OC | 71 |
| COc1cccc(/C=N/NC(=O)c2nnn(-c3ccc(Br)cc3)c2C)c1OC | 73 |
| COc1cc(/C=N/NC(=O)c2nnn(-c3ccc(F)cc3)c2C)cc(OC)c1OC | 85 |
| COc1ccc(/C=N/NC(=O)c2nnn(-c3ccc(Br)cc3)c2C)cc1OC | 77 |

Test system: Caco-2
Assay: Antiproliferative activity against human Caco-2 cells assessed as growth inhibition at 100 ug/mL incubated for 48 hrs by SRB assay relative to control
Assay type: functional
Conditions: read-out: GI
How it was run: as §1

| Structure (SMILES) | inhibition of growth at 100 µg/mL [%] |
| --- | --- |
| COc1cccc(/C=N/NC(=O)c2nnn(-c3ccc(F)cc3)c2C)c1OC | 36 |
| COc1cccc(/C=N/NC(=O)c2nnn(-c3ccc(Br)cc3)c2C)c1OC | 47 |
| COc1cc(/C=N/NC(=O)c2nnn(-c3ccc(F)cc3)c2C)cc(OC)c1OC | 58 |
| COc1ccc(/C=N/NC(=O)c2nnn(-c3ccc(Br)cc3)c2C)cc1OC | 40 |

Test system: not listed separately
Assay: Cytotoxicity against HSF cells assessed as growth inhibition at 100 ug/mL incubated for 48 hrs by SRB assay relative to control
Assay type: toxicity, cell-based
Conditions: human, at 100 µg/mL, read-out: GI
How it was run: as §1

| Structure (SMILES) | inhibition at 48 h, 100 ug/mL [%] |
| --- | --- |
| COc1cccc(/C=N/NC(=O)c2nnn(-c3ccc(F)cc3)c2C)c1OC | 9 |
| COc1cccc(/C=N/NC(=O)c2nnn(-c3ccc(Br)cc3)c2C)c1OC | 35 |
| COc1cc(/C=N/NC(=O)c2nnn(-c3ccc(F)cc3)c2C)cc(OC)c1OC | 38 |
| COc1ccc(/C=N/NC(=O)c2nnn(-c3ccc(Br)cc3)c2C)cc1OC | 20 |

Test system: MCF7
Assay: Antiproliferative activity against human MCF7 cells assessed as growth inhibition at 100 ug/mL incubated for 48 hrs by SRB assay relative to control
Assay type: functional
Conditions: read-out: GI
How it was run: as §1

| Structure (SMILES) | inhibition of growth at 100 µg/mL [%] |
| --- | --- |
| COc1cccc(/C=N/NC(=O)c2nnn(-c3ccc(F)cc3)c2C)c1OC | 78 |
| COc1cccc(/C=N/NC(=O)c2nnn(-c3ccc(Br)cc3)c2C)c1OC | 60 |
| COc1cc(/C=N/NC(=O)c2nnn(-c3ccc(F)cc3)c2C)cc(OC)c1OC | 68 |
| COc1ccc(/C=N/NC(=O)c2nnn(-c3ccc(Br)cc3)c2C)cc1OC | 86 |

Test system: HCT-116
Assay: Cytotoxicity against human HCT-116 cells assessed as inhibition of cell growth incubated for 48 hrs by SRB assay
Assay type: functional, cell-based
Conditions: HCT-116, 48 h
How it was run: (§2)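 Cells plated at 3×10^3/well and left 24 h to attach. Treated at 12.5, 25, 50 and 62.5 µg/mL for 48 h, three wells per concentration, with DMSO (1% v/v) vehicle control. Fixed with 20% TCA, stained with 0.4% SRB, OD read at 570 nm. Survival fraction = treated OD/control OD. IC50 from sigmoidal dose-response curve fitting.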

| Structure (SMILES) | pIC50 |
| --- | --- |
| COc1cc(/C=N/NC(=O)c2nnn(-c3ccc(F)cc3)c2C)cc(OC)c1OC | 4.73 |

Test system: Huh-7
Assay: Antiproliferative activity against human Huh-7 cells assessed as growth inhibition at 100 ug/mL incubated for 48 hrs by SRB assay relative to control
Assay type: functional
Conditions: read-out: GI
How it was run: as §1

| Structure (SMILES) | inhibition of growth at 100 µg/mL [%] |
| --- | --- |
| COc1cccc(/C=N/NC(=O)c2nnn(-c3ccc(F)cc3)c2C)c1OC | 68 |
| COc1cccc(/C=N/NC(=O)c2nnn(-c3ccc(Br)cc3)c2C)c1OC | 70 |
| COc1cc(/C=N/NC(=O)c2nnn(-c3ccc(F)cc3)c2C)cc(OC)c1OC | 75 |
| COc1ccc(/C=N/NC(=O)c2nnn(-c3ccc(Br)cc3)c2C)cc1OC | 53 |

Test system: not listed separately
Assay: Cytotoxicity against human HNO 97 cell line assessed as inhibition of cell growth incubated for 48 hrs by SRB assay
Assay type: functional, cell-based
Conditions: HNO 97, 48 h
How it was run: as §2

| Structure (SMILES) | pIC50 |
| --- | --- |
| COc1cc(/C=N/NC(=O)c2nnn(-c3ccc(F)cc3)c2C)cc(OC)c1OC | 4.80 |

Test system: HeLa
Assay: Antiproliferative activity against human HeLa cells assessed as growth inhibition at 100 ug/mL incubated for 48 hrs by SRB assay relative to control
Assay type: functional
Conditions: read-out: GI
How it was run: as §1

| Structure (SMILES) | inhibition of growth at 100 µg/mL [%] |
| --- | --- |
| COc1cccc(/C=N/NC(=O)c2nnn(-c3ccc(F)cc3)c2C)c1OC | 45 |
| COc1cccc(/C=N/NC(=O)c2nnn(-c3ccc(Br)cc3)c2C)c1OC | 68 |
| COc1cc(/C=N/NC(=O)c2nnn(-c3ccc(F)cc3)c2C)cc(OC)c1OC | 56 |
| COc1ccc(/C=N/NC(=O)c2nnn(-c3ccc(Br)cc3)c2C)cc1OC | 65 |

Test system: MDA-MB-468
Assay: Antiproliferative activity against human MDA-MB-468 cells assessed as growth inhibition at 100 ug/mL incubated for 48 hrs by SRB assay relative to control
Assay type: functional
Conditions: read-out: GI
How it was run: as §1

| Structure (SMILES) | inhibition of growth at 100 µg/mL [%] |
| --- | --- |
| COc1cccc(/C=N/NC(=O)c2nnn(-c3ccc(F)cc3)c2C)c1OC | 52 |
| COc1cccc(/C=N/NC(=O)c2nnn(-c3ccc(Br)cc3)c2C)c1OC | 63 |
| COc1cc(/C=N/NC(=O)c2nnn(-c3ccc(F)cc3)c2C)cc(OC)c1OC | 72 |
| COc1ccc(/C=N/NC(=O)c2nnn(-c3ccc(Br)cc3)c2C)cc1OC | 54 |

Test system: not listed separately
Assay: Cytotoxicity against human oral epithelial cells (OEC) assessed as growth inhibition at 100 ug/mL incubated for 48 hrs by SRB assay relative to control
Assay type: toxicity, cell-based, Oral epithelial cell
Conditions: at 100 µg/mL, read-out: GI
How it was run: as §1

| Structure (SMILES) | inhibition at 48 h, 100 ug/mL [%] |
| --- | --- |
| COc1cccc(/C=N/NC(=O)c2nnn(-c3ccc(F)cc3)c2C)c1OC | 13 |
| COc1cccc(/C=N/NC(=O)c2nnn(-c3ccc(Br)cc3)c2C)c1OC | 19 |
| COc1cc(/C=N/NC(=O)c2nnn(-c3ccc(F)cc3)c2C)cc(OC)c1OC | 32 |
| COc1ccc(/C=N/NC(=O)c2nnn(-c3ccc(Br)cc3)c2C)cc1OC | 28 |

Test system: HCT-116
Assay: Antiproliferative activity against human HCT-116 cells assessed as growth inhibition at 100 ug/mL incubated for 48 hrs by SRB assay relative to control
Assay type: functional
Conditions: read-out: GI
How it was run: as §1

| Structure (SMILES) | inhibition of growth at 100 µg/mL [%] |
| --- | --- |
| COc1cccc(/C=N/NC(=O)c2nnn(-c3ccc(F)cc3)c2C)c1OC | 64 |
| COc1cccc(/C=N/NC(=O)c2nnn(-c3ccc(Br)cc3)c2C)c1OC | 69 |
| COc1cc(/C=N/NC(=O)c2nnn(-c3ccc(F)cc3)c2C)cc(OC)c1OC | 73 |
| COc1ccc(/C=N/NC(=O)c2nnn(-c3ccc(Br)cc3)c2C)cc1OC | 63 |

Test system: HepG2
Assay: Cytotoxicity against human HepG2 cells assessed as inhibition of cell growth incubated for 48 hrs by SRB assay
Assay type: functional, cell-based
Conditions: HepG2, 48 h
How it was run: as §2

| Structure (SMILES) | pIC50 |
| --- | --- |
| COc1cc(/C=N/NC(=O)c2nnn(-c3ccc(F)cc3)c2C)cc(OC)c1OC | 4.45 |

Test system: not listed separately
Assay: Antiproliferative activity against human HNO 97 cell line assessed as growth inhibition at 100 ug/mL incubated for 48 hrs by SRB assay relative to control
Assay type: functional
Conditions: read-out: GI
How it was run: as §1

| Structure (SMILES) | inhibition of growth at 100 µg/mL [%] |
| --- | --- |
| COc1cccc(/C=N/NC(=O)c2nnn(-c3ccc(F)cc3)c2C)c1OC | 69 |
| COc1cccc(/C=N/NC(=O)c2nnn(-c3ccc(Br)cc3)c2C)c1OC | 77 |
| COc1cc(/C=N/NC(=O)c2nnn(-c3ccc(F)cc3)c2C)cc(OC)c1OC | 79 |
| COc1ccc(/C=N/NC(=O)c2nnn(-c3ccc(Br)cc3)c2C)cc1OC | 86 |

Test system: FaDu
Assay: Antiproliferative activity against human FaDu cells assessed as growth inhibition at 100 ug/mL incubated for 48 hrs by SRB assay relative to control
Assay type: functional
Conditions: read-out: GI
How it was run: as §1

| Structure (SMILES) | inhibition of growth at 100 µg/mL [%] |
| --- | --- |
| COc1cccc(/C=N/NC(=O)c2nnn(-c3ccc(F)cc3)c2C)c1OC | 70 |
| COc1cccc(/C=N/NC(=O)c2nnn(-c3ccc(Br)cc3)c2C)c1OC | 79 |
| COc1cc(/C=N/NC(=O)c2nnn(-c3ccc(F)cc3)c2C)cc(OC)c1OC | 72 |
| COc1ccc(/C=N/NC(=O)c2nnn(-c3ccc(Br)cc3)c2C)cc1OC | 69 |

Test system: A-375
Assay: Cytotoxicity against human A-375 cells assessed as inhibition of cell growth incubated for 48 hrs by SRB assay
Assay type: functional, cell-based
Conditions: A-375, 48 h
How it was run: as §2

| Structure (SMILES) | pIC50 |
| --- | --- |
| COc1cc(/C=N/NC(=O)c2nnn(-c3ccc(F)cc3)c2C)cc(OC)c1OC | 4.88 |

Test system: MG-63
Assay: Antiproliferative activity against human MG-63 cells assessed as growth inhibition at 100 ug/mL incubated for 48 hrs by SRB assay relative to control
Assay type: functional
Conditions: read-out: GI
How it was run: as §1

| Structure (SMILES) | inhibition of growth at 100 µg/mL [%] |
| --- | --- |
| COc1cccc(/C=N/NC(=O)c2nnn(-c3ccc(F)cc3)c2C)c1OC | 42 |
| COc1cccc(/C=N/NC(=O)c2nnn(-c3ccc(Br)cc3)c2C)c1OC | 63 |
| COc1cc(/C=N/NC(=O)c2nnn(-c3ccc(F)cc3)c2C)cc(OC)c1OC | 63 |
| COc1ccc(/C=N/NC(=O)c2nnn(-c3ccc(Br)cc3)c2C)cc1OC | 42 |
